Experimental data published in ChEMBL document CHEMBL3085747, “Synthesis and biological evaluation of substituted 1,2,3-benzotriazines and pyrido[3,2-d]-1,2,3-triazines as inhibitors of vascular endothelial growth factor receptor-2” (2013).

Assay: Ratio of PTK787 GI50 to compound GI50 for HMVEC after 4 days by MTT assay
Type: functional, Homo sapiens
Conditions: not given

| SMILES | RatioGI50 |
| --- | --- |
| COc1cc2c(Nc3ccc(F)c(Cl)c3)nnnc2cc1OCCCCl | 4 |

Assay: Growth inhibition of HMVEC after 4 days by MTT assay
Type: functional
Conditions: Homo sapiens, 96 h
Summary of the method: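 Human microvascular endothelial cells were grown in DMEM with 4 mM L-glutamine, 4.50 g/L glucose and 10% heat-inactivated FBS. Cells were seeded at 2 × 10³/well for 24 h, then exposed to a range of compound concentrations for 4 days at 37 °C. MTT (2 mg/mL) was added, cells were dissolved in DMSO, and A570 was read. Growth inhibition is relative to untreated cells. GI50 is the mean of three independent experiments.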

| SMILES | GI50 |
| --- | --- |
| CCCCCOc1cc2nnnc(Nc3ccc(Cl)cc3)c2cc1OC | 25.3 µM |
| Fc1cc(Nc2nnnc3ccc(Cl)nc23)ccc1Br | 9.56 µM |
| CCOc1cc2nnnc(Nc3cccc(Cl)c3)c2cc1OC | 60 µM |
| CCCCOc1cc2nnnc(Nc3cccc(Br)c3)c2cc1OC | 16.8 µM |
| CCCCCOc1cc2nnnc(Nc3ccc(Br)c(F)c3)c2cc1OC | > 80 µM |
| Clc1ccc(Nc2nnnc3ccc(Cl)nc23)cc1 | 10.5 µM |
| FC(F)(F)Oc1cccc(Nc2nnnc3ccc(Cl)nc23)c1 | 4.28 µM |
| CCCCOc1cc2nnnc(Nc3ccc(Cl)c(Cl)c3)c2cc1OC | 15.5 µM |
| CCCCCOc1cc2nnnc(Nc3cc(F)cc(F)c3)c2cc1OC | 27.9 µM |
| CCCCOc1cc2nnnc(Nc3ccc(OC(F)(F)F)cc3)c2cc1OC | 30 µM |
| CCOc1cc2nnnc(Nc3ccc(OC(F)(F)F)cc3)c2cc1OC | > 80 µM |
| CCOc1cc2nnnc(Nc3ccccc3F)c2cc1OC | > 80 µM |
| Clc1ccc(Nc2nnc(Cc3ccncc3)c3ccccc23)cc1 | 38.1 µM |
| FC(F)(F)c1cccc(Nc2nnnc3ccc(Cl)nc23)c1 | 5.25 µM |
| CCCCOc1cc2nnnc(Nc3ccc(Br)c(F)c3)c2cc1OC | > 80 µM |
| Clc1cc(Cl)cc(Nc2nnnc3ccc(Cl)nc23)c1 | 7.93 µM |
| CCCCOc1cc2nnnc(Nc3ccc(C(F)(F)F)cc3)c2cc1OC | > 80 µM |
| COc1cc2c(Nc3ccc(F)c(Cl)c3)nnnc2cc1OCCCCl | 7.98 µM |
| CCCCOc1cc2nnnc(Nc3ccc(F)cc3)c2cc1OC | > 80 µM |

| SMILES | GI50 |
| --- | --- |
| COc1cc2c(Nc3ccc(C)cc3)nnnc2cc1OCCCCl | 17.1 µM |
| CCOc1cc2nnnc(Nc3cccc(C(F)(F)F)c3)c2cc1OC | > 80 µM |
| CCOc1cc2nnnc(Nc3ccc(C(F)(F)F)cc3)c2cc1OC | > 80 µM |
| CCCCOc1cc2nnnc(Nc3ccc(F)c(C(F)(F)F)c3)c2cc1OC | 16.1 µM |
| FC(F)(F)Oc1ccc(Nc2nnnc3ccc(Cl)nc23)cc1 | 11.5 µM |
| Fc1ccccc1Nc1nnnc2ccc(Cl)nc12 | 10.8 µM |
| Fc1ccc(Nc2nnnc3ccc(Cl)nc23)cc1C(F)(F)F | 10.8 µM |
| COc1cc2c(Nc3ccc(C(F)(F)F)cc3)nnnc2cc1OCCCCl | 44.4 µM |
| CCCCOc1cc2nnnc(Nc3ccccc3F)c2cc1OC | > 80 µM |
| CCCCCOc1cc2nnnc(Nc3ccc(F)cc3)c2cc1OC | > 80 µM |
| Clc1ccc2nnnc(Nc3cccc(Br)c3)c2n1 | 7.24 µM |
| CCOc1cc2nnnc(Nc3ccc(F)c(C(F)(F)F)c3)c2cc1OC | 31.7 µM |
| CCCCCOc1cc2nnnc(Nc3ccc(OC(F)(F)F)cc3)c2cc1OC | 38 µM |
| CCCCCOc1cc2nnnc(Nc3cccc(OC(F)(F)F)c3)c2cc1OC | 42.6 µM |
| CCCCOc1cc2nnnc(Nc3ccc(C)cc3)c2cc1OC | > 80 µM |
| CCOc1cc2nnnc(Nc3ccc(Br)c(F)c3)c2cc1OC | 73.3 µM |
| FC(F)(F)c1ccc(Nc2nnnc3ccc(Cl)nc23)cc1 | 8.06 µM |
| CCOc1cc2nnnc(Nc3cccc(OC(F)(F)F)c3)c2cc1OC | 23.3 µM |
| CCOc1cc2nnnc(Nc3cccc(Br)c3)c2cc1OC | 39.8 µM |
